Experimental data as given in article PMC9279635 (Acta Pharmaceutica Sinica. B, 2021).

Experiments:
AXL = biological target: T1, AXL (Homo sapiens, UniProt P30530); assay: Kinase selectivity test, AXL; format: biochemical; settings: 10 nmol/L
T1 sequence (P30530 26-894): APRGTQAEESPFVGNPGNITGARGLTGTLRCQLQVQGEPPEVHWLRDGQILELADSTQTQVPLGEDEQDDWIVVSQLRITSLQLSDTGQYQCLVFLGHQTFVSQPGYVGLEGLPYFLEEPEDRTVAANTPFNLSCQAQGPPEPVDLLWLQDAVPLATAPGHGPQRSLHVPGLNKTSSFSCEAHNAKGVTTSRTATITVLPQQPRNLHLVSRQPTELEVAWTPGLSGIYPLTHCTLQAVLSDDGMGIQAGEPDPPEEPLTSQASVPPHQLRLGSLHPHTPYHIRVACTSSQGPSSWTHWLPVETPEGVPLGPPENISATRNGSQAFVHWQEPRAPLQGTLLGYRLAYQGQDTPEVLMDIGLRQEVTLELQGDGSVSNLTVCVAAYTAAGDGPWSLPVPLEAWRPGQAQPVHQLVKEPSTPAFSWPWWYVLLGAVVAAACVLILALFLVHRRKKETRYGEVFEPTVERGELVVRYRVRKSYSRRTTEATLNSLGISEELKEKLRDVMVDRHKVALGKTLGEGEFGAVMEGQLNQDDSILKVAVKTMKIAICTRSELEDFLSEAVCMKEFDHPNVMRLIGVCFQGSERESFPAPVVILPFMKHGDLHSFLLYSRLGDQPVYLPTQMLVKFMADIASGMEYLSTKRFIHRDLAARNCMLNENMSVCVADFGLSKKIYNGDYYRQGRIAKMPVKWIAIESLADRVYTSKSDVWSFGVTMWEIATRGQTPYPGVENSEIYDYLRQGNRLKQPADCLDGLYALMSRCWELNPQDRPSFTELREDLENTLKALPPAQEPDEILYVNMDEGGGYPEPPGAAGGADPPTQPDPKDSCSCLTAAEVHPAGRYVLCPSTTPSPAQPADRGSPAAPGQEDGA

Flt-3 = biological target: T2, Flt-3 (Homo sapiens, UniProt P36888); assay: ELISA kinase assay, Flt-3; format: biochemical; settings: read-out: Flt-3 inhibition@100 nmol/L
T2 sequence (P36888 27-993): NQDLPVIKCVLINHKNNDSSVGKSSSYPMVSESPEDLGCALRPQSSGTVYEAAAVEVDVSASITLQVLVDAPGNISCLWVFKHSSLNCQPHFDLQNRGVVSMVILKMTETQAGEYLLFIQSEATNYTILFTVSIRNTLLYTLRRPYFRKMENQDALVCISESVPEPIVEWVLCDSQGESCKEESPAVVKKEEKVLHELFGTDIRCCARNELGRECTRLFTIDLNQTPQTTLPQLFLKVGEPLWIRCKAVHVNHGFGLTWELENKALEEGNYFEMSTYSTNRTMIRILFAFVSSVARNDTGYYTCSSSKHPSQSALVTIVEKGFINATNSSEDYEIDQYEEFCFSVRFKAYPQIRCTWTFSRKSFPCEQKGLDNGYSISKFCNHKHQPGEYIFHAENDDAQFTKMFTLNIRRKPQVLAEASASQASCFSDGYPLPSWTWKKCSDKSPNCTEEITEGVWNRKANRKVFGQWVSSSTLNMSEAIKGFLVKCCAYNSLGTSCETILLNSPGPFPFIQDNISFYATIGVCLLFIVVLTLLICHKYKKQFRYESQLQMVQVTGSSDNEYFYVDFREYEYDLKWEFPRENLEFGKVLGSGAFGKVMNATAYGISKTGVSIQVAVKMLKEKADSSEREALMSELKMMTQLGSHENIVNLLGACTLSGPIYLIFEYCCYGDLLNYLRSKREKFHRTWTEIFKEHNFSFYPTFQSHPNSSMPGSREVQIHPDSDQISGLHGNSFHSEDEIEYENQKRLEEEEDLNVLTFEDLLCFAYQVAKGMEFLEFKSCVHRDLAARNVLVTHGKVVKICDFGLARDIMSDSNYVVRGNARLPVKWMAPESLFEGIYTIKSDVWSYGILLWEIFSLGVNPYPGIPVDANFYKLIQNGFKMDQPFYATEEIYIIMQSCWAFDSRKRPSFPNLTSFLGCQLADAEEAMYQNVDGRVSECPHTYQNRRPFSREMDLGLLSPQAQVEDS

c-Src = c-Src (Homo sapiens, UniProt P12931); assay: Kinase selectivity test, c-Src; format: biochemical; settings: 10 nmol/L
FGFR-1 = FGFR-1 (Homo sapiens, UniProt P11362); assay: Kinase selectivity test, FGFR-1; format: biochemical; settings: 10 nmol/L
VEGFR-1 = VEGFR-1 (Homo sapiens, UniProt P17948); assay: Kinase selectivity test, VEGFR-1; format: biochemical; settings: 10 nmol/L
[1] = system: DDR2 phosphorylation in MRC-5; assay: DDR2 phosphorylation in TGF-β stimulated MRC-5; format: cell-based; settings: 1 μmol/L, MRC-5, 24 h TGF-β stimulation
In short: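 Confluent MRC-5 fibroblasts are stimulated with TGF-β (5 ng/mL) and treated with a range of test compound concentrations for 24 h. Western blots are probed for phospho-DDR2, fibronectin, α-SMA, with GAPDH as loading control.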

KDR = KDR (Homo sapiens, UniProt P35968); assay: ELISA kinase assay, KDR; format: biochemical; settings: 10 nmol/L
PDGFR = assay: Kinase selectivity test, PDGFR; format: biochemical; settings: 10 nmol/L
EPH-A2 = EPH-A2 (Homo sapiens, UniProt P29317); assay: Kinase selectivity test, EPH-A2; format: biochemical; settings: 10 nmol/L
DDR1 = DDR1 (Homo sapiens, UniProt Q08345); assay: ELISA kinase assay, DDR1; format: biochemical
RET = RET (Homo sapiens, UniProt P07949); assay: ELISA kinase assay, RET; format: biochemical
ALK = ALK (Homo sapiens, UniProt Q9UM73); assay: Kinase selectivity test, ALK; format: biochemical; settings: 1 μmol/L
ABL = ABL (Homo sapiens, UniProt P00519); assay: Kinase selectivity test, ABL; format: biochemical; settings: 10 nmol/L
ErbB4 = ErbB4 (Homo sapiens, UniProt Q15303); assay: Kinase selectivity test, ErbB4; format: biochemical; settings: 10 nmol/L

Chain of RET (P07949 29-1114): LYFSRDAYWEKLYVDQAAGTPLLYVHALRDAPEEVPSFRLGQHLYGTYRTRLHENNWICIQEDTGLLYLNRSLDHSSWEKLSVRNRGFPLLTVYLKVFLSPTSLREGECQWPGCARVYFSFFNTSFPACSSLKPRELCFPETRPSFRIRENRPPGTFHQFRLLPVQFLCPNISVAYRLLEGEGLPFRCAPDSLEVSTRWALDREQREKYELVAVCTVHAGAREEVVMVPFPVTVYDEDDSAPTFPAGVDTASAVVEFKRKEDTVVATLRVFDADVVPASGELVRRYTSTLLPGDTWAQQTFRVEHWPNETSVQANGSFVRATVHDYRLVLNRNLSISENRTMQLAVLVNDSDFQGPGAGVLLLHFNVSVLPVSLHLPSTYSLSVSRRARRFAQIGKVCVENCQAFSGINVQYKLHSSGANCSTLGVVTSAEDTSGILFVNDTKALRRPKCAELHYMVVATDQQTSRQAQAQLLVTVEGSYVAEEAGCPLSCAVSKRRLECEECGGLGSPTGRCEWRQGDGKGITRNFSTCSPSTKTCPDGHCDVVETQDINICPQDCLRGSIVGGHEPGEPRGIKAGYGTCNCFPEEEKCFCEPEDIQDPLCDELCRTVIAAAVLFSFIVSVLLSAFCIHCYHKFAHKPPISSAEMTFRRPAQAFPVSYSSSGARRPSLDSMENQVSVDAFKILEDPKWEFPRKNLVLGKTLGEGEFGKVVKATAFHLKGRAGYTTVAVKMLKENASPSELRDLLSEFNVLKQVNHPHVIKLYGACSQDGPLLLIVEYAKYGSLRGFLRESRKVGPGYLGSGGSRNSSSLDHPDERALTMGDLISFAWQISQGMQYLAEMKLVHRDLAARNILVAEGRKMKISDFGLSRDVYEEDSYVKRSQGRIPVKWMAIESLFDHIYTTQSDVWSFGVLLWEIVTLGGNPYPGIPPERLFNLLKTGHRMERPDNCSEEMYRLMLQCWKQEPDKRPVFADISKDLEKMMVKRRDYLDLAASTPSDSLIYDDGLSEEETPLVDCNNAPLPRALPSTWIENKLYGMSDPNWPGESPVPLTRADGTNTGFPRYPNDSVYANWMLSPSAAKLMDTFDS
Chain of c-Src (P12931 whole entry): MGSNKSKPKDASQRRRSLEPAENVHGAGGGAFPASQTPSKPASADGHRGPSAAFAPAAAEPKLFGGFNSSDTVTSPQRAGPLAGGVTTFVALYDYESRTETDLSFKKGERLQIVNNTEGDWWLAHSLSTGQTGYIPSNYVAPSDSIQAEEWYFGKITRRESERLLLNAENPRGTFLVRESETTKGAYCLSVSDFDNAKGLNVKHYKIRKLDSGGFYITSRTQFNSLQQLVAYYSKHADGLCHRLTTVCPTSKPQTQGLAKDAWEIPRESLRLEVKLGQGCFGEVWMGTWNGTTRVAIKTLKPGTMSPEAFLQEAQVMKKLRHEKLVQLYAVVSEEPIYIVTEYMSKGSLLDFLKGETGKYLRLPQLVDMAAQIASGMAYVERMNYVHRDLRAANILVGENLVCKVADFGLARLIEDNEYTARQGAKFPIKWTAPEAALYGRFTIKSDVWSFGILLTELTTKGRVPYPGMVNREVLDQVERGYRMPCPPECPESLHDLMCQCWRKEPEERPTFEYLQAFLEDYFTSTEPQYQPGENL
Chain of ABL (P00519 whole entry): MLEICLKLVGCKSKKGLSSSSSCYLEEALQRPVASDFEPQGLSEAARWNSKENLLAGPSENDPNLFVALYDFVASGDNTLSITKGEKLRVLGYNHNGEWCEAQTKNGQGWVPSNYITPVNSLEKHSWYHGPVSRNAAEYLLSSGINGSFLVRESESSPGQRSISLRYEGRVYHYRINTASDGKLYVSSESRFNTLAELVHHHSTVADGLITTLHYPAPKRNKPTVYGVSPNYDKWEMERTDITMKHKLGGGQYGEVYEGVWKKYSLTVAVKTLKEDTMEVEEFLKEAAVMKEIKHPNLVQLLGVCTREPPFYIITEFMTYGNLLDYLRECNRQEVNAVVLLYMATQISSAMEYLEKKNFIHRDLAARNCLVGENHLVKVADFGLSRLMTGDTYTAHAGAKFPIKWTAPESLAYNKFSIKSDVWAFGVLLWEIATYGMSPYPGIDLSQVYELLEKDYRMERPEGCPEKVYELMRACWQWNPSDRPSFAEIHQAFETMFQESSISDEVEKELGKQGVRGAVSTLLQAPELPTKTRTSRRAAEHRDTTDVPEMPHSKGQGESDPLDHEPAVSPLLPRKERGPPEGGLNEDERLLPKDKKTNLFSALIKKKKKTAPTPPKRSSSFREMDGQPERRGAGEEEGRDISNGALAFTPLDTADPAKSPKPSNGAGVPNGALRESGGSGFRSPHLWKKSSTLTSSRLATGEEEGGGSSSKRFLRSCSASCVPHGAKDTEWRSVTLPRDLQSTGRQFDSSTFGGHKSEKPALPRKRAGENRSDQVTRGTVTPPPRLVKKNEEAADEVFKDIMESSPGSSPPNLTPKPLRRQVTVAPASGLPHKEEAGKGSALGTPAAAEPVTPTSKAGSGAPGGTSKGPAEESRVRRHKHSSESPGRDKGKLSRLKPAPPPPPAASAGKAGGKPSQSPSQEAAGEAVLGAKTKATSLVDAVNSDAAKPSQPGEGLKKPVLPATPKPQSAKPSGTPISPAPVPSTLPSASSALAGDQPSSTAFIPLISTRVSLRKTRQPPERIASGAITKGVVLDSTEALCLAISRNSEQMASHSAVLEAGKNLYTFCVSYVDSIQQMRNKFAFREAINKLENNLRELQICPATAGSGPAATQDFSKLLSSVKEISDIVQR
Chain of ALK (Q9UM73 19-1620): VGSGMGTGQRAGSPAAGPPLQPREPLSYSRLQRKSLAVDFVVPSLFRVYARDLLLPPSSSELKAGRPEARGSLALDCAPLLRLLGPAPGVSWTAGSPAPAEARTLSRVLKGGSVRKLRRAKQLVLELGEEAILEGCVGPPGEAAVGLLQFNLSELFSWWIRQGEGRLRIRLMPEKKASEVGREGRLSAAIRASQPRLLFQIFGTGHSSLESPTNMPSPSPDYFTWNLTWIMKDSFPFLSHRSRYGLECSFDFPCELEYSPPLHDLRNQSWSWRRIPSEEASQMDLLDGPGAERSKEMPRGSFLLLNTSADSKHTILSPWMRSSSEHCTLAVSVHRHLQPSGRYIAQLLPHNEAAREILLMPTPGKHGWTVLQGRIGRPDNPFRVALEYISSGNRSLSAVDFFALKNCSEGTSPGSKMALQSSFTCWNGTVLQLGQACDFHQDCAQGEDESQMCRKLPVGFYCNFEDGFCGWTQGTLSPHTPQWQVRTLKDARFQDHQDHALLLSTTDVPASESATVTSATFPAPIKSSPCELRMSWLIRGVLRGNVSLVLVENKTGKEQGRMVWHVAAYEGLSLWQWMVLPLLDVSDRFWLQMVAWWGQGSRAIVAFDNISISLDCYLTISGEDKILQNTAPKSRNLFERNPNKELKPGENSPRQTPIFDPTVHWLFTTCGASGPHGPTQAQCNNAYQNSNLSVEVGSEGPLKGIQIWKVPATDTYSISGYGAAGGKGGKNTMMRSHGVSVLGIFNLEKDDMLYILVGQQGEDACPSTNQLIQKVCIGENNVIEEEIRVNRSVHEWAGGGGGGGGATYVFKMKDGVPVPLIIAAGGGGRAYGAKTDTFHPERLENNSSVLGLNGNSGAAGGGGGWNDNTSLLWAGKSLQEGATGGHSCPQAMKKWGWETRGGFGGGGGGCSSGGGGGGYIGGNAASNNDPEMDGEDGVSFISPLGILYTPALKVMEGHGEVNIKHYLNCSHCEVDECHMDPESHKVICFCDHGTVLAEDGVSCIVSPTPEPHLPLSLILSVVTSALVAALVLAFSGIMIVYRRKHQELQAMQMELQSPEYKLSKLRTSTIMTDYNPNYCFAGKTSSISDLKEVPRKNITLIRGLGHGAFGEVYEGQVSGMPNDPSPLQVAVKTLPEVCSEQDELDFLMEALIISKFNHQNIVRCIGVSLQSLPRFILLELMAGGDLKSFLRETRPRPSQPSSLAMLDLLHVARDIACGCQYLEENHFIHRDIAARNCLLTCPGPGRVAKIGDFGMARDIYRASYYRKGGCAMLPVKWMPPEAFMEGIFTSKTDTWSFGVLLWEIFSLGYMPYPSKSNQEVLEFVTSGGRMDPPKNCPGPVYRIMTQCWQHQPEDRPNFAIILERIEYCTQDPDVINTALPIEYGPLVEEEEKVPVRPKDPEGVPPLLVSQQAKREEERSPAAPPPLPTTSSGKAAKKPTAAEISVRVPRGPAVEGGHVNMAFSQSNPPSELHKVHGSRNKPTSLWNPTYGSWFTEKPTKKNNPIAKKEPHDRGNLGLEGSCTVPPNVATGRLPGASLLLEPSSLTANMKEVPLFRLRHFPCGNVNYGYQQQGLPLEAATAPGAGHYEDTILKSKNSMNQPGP

Question: With `Cc1ccc(C(=O)Nc2cccc(C(F)(F)F)c2)cc1-c1ccc2nc(Nc3cnn(C)c3)ncc2c1` [Compound 22, 4-Methyl-3-(2-((1-methyl-1H-pyrazol-4-yl)amino)quinazolin-6-yl)-N-(3-(trifluoromethyl)phenyl)benzamide] as the molecule, how does the AXL inhibition ratio (AXL) read?
Answer: The AXL inhibition ratio was “over 50%”.

Question: What about the inhibition at 0.1 µM (Flt-3) of the same molecule?
Answer: The inhibition at 0.1 µM was 80.3%.

Question: What about the c-Src inhibition ratio (c-Src) of the same molecule?
Answer: The c-Src inhibition ratio was “over 50%”.

Question: What about the FGFR-1 inhibition ratio (FGFR-1) of the same molecule?
Answer: The FGFR-1 inhibition ratio was “over 50%”.

Question: What about the VEGFR-1 inhibition ratio (VEGFR-1) of the same molecule?
Answer: The VEGFR-1 inhibition ratio was “over 50%”.

Question: And the “inhibition of DDR2 phosphorylation” value [1]?
Answer: Its value is “high inhibitory activity”.

Question: What about the KDR inhibition ratio (KDR) of the same molecule?
Answer: Its KDR inhibition ratio is “over 50%”.

Question: And the PDGFR inhibition ratio (PDGFR)?
Answer: Its PDGFR inhibition ratio is “over 50%”.

Question: And the EPH-A2 inhibition ratio (EPH-A2)?
Answer: Its EPH-A2 inhibition ratio is “over 50%”.

Question: And the IC50 (DDR1)?
Answer: The IC50 was 8.13 nM.

Question: What about the inhibition at 0.01 µM (RET; read-out: RET inhibition @10 nmol/L) of the same molecule?
Answer: Its inhibition at 0.01 µM is > 50%.

Question: And the inhibition at 0.1 µM (RET; read-out: RET inhibition @100 nmol/L)?
Answer: Its inhibition at 0.1 µM is 97.2%.

Question: And the “inhibition ratio on ALK” value (ALK)?
Answer: The value was 18.5%.

Question: And the ABL inhibition ratio (ABL)?
Answer: Its ABL inhibition ratio is “over 50%”.

Question: And the ErbB4 inhibition ratio (ErbB4)?
Answer: Its ErbB4 inhibition ratio is “over 50%”.
